No end group written: not given here.
How the values were obtained:
[1] = tested on: α-synuclein self-association in SK-N-SH cells; format: cell-based, human
PLCβ1 [2] = format: biochemical
α-synuclein = format: cell-based, human
PLCβ1 [3] = experiment: Western blot of PLCβ1 level in SK-N-SH cells under oxidative stress; format: cell-based, human
purified α-synuclein = experiment: CoCl2-induced aggregation of purified α-synuclein, SDS gel; format: biochemical
[4] = tested on: PLCβ1-α-synuclein association; experiment: In vitro FRET: CPM-PLCβ1 / Dabcyl-α-synuclein association; format: binding; settings: 200 µM and 500 µM peptide
[5] = tested on: α-synuclein self-association in PC12 cells; experiment: GFP-α-synuclein/mCherry-α-synuclein FRET in PC12 cells; format: cell-based, human; settings: 50 µM peptide microinjected, viewed within 2 h
In short: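 PC12 cells (DMEM, 10% horse serum, 5% FBS, 37 °C, 5% CO₂) are electroporated with eGFP- and mCherry-α-synuclein and plated on glass-bottom dishes 24 h later. Medium is switched to phenol-free L-15. Peptide (50 µM in pipette; 100 mM KCl, 5 mM K₂HPO₄, pH 7.4, 5 µM DAPI marker) is injected into cytoplasm for 0.4 s (30/15 hPa). Viable cells are selected, then confocal FRET is imaged within 2 h.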

PLCβ1 [6] = settings: in cells; ref [16]; cited from earlier work
PLCβ [7] = settings: inhibition can be overcome by G proteins; ref [15]; cited from earlier work
PLCβ [8] = settings: among α-synuclein binding partners; ref [15]; cited from earlier work
neuronal cells = settings: overexpression of α-synuclein; ref [34]; cited from earlier work
PLCβ1-C3PO interaction = settings: in vitro FRET; ref Sahu, Guo, and Scarlata, unpublished results; cited from earlier work

In the case of `[Cl-].[Cl-].[Co+2]` [CoCl2], the “GFP-α-synuclein/mCherry-α-synuclein FRET, oxidative stress” value [1] is reported as “significant increase in FRET”, the “Amount of native PLCβ1” value (PLCβ1 [2]) is reported as “reduces the amount of native PLCβ1” and the “Amount of α-synuclein” value (α-synuclein) is reported as “little effect on the amount of α-synuclein”. The “α-Synuclein tetramers vs monomers” value (α-synuclein) was “increase in α-synuclein tetramers at the expense of monomers”, the “Cellular level of PLCβ1” value (PLCβ1 [3]) was “significantly reduces the cellular level of PLCβ1” and the “α-Synuclein aggregation induced by CoCl2” value (purified α-synuclein) was “produces visible α-synuclein aggregation”.

With CKKVVLPTLASLR [peptide] the PLCβ1-α-synuclein association [4] was “inhibits PLCβ1-α-synuclein association” and the “GFP-α-synuclein/mCherry-α-synuclein FRET, peptide” value [5] was “the same within error”.

In the case of α-synuclein, the “Intracellular level of PLCβ1” value (PLCβ1 [6]) is listed as “raises the intracellular level of the enzyme”, the “PLCβ1 degradation by calpain” value (PLCβ1 [6]) is listed as “prevents PLCβ1 degradation by calpain” and the “Decrease of PLCβ1 level due to oxidation, effect of α-synuclein” value (PLCβ1 [3]; oxidative stress, α-synuclein present) is listed as “more pronounced in the presence of α-synuclein”. For the same compound, the PLCβ activity (PLCβ [7]) was “inhibits PLCβ activity”, the “Affinity of PLCβ for α-synuclein” value (PLCβ [8]) was “one of the strongest affinities” and the “Inclusions and neuronal death on overexpression” value (neuronal cells) was “cause inclusions and neuronal death”. The “Interaction of Alexa488-PLCβ1 with Alexa546-C3PO” value (PLCβ1-C3PO interaction) was “prevents Alexa488-PLCβ1 from interacting with Alexa546-C3PO”.
